# Experimental data reported in ChEMBL document CHEMBL1125279, “Neurochemistry of aging. 2. Design, synthesis, and biological evaluation of halomethyl analogues of choline with high affinity choline transport inhibitory activity” (J Med Chem, 1991).
# Legend:
# Assay type in all cases: functional
# Rattus norvegicus = species: Rattus norvegicus; assay: Concentration required to inhibit 50% of the transport of [3H]choline into synaptosomes, using rat hippocampal synaptosomes.; settings: Hippocampus
# In short: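 Rat hippocampus dissected on ice, homogenized in 0.32 M sucrose; P2 pellet (12000g, 20 min) resuspended in sucrose. Synaptosomes incubated with [3H]choline and increasing inhibitor concentrations, 8 min at 30 °C; filtered, washed three times, lysed in water, tritium counted. High-affinity uptake = standard-medium minus sodium-free accumulation, per mg protein (Lowry); IC50 from percent inhibition.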
# Cavia porcellus [1] = species: Cavia porcellus; assay: Relative potency with respect to choline in isolated guinea pig ileum preparations.
# Cavia porcellus [2] = species: Cavia porcellus; assay: Relative potency with respect to acetylcholine in isolated guinea pig ileum preparations.
# In short: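 Guinea pig ileum segment in Tyrode's solution (NaCl 137 mM, KCl 2.68 mM, MgCl2 1.05 mM, CaCl2 1.80 mM, NaH2PO4 0.42 mM, NaHCO3 11.90 mM, glucose 5.55 mM), contents flushed. Contractions to 3–7 concentrations recorded by polygraph and compared against concentration responses to acetylcholine and choline.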
IC50 (Rattus norvegicus),SMILES,Relative potency (Cavia porcellus [1]),Relative potency (Cavia porcellus [2])
56 µM,CC(O)C[N+](C)(C)CBr.[Br-] (stereo unspecified),0.04,
200 µM,CC1C[N+](C)(C)CO1.[Br-] (stereo unspecified),2,
78 µM,C[N+]1(C)CCOC1.[Br-],4.25,
,CC(=O)OCC[N+](C)(C)CI.[I-],,0.11
,CC(=O)OCC[N+](C)(C)CBr.[Br-],,0.05
0.87 µM,C[N+](C)(CBr)CCO.[Br-],0.14,
0.92 µM,C[N+](C)(CCl)CCO.[I-],0.13,
130 µM,CC(O)C[N+](C)(C)CCl.[I-] (stereo unspecified),0.05,
,CC(=O)OC(C)C[N+](C)(C)CI.[I-] (stereo unspecified),,0.02
0.49 µM,C[N+](C)(CI)CCO.[I-],0.33,
50 µM,CC(O)C[N+](C)(C)CI.[I-] (stereo unspecified),0.1,
,CC(=O)OCC[N+](C)(C)CCl.[I-],,0.09
,CC(=O)OCC[N+](C)(C)C.[I-] [ACETYLCHOLINE IODIDE],,1
